Reference: ChEMBL document CHEMBL5715960, “Epigenetic Co-Deregulation of EZH2/TET1 is a Senescence-Countering, Actionable Vulnerability in Triple-Negative Breast Cancer” (Theranostics, 2019)
Active and inactive are the calls of the source. The calls are words filed in the database; no cut-off is given here.

How the values were obtained:
[1] = test system: MDA-MB-231; assay: Effect on human MDA-MB-231 cells assessed as apoptotic phenotype by measuring increase in p53 expression level at 2 uM in presence of adriamycin by immunoblot analysis; assay type: functional, cell-based
Procedure, shortened: (§1)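 Immunoblot of cell lysates after 0.05 µg/ml adriamycin alone, with 2 µM GSK343, or DMSO. α-Tubulin and total H3 used as loading controls.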

[2] = test system: MDA-MB-231; assay: Induction of cell cycle arrest in human MDA-MB-231 cells assessed as accumulation of cells at G1 phase measured at 2 uM by BrdU/PI staining based flow cytometric analysis (reference value: 51.5%); assay type: functional
[3] = test system: MDA-MB-436; assay: Upregulation of TET1 in human MDA-MB-436 cells at 2 uM for 2 days by immunoblot analysis; assay type: functional, cell-based; conditions: time 2.0 day
[4] = test system: MDA-MB-436; assay: Effect on human MDA-MB-436 cells assessed as increase in TET1 transcription by qRT-PCR analysis; assay type: functional, cell-based
Procedure, shortened: (§2)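 qRT-PCR of TET1, TET2 and TET3 transcripts in breast cancer cells exposed to GSK343 (2 µM unless otherwise indicated), shown relative to DMSO-treated cells. Mean ± SD, triplicate unless stated.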

[5] = test system: MDA-MB-436; assay: Upregulation of CDKN1A gene in human MDA-MB-436 cells at 2 uM by qRT-PCR analysis; assay type: functional, cell-based
Procedure, shortened: (§3)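 Relative transcript levels measured by qRT-PCR in cells treated with 2 µM inhibitor, normalised to DMSO-treated control cells. Triplicate experiments unless stated otherwise; mean ± SD reported; unpaired two-tailed Student's t-test at p < 0.05.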

[6] = test system: MDA-MB-231; assay: Downregulation of EZH2 in human MDA-MB-231 cells at 2 uM for 2 days by immunoblot analysis; assay type: functional, cell-based; conditions: time 2.0 day
[7] = test system: MDA-MB-436; assay: Effect on human MDA-MB-436 cells assessed as increase in TET1 protein level by qRT-PCR analysis
[8] = test system: MDA-MB-436; assay: Effect on human MDA-MB-436 cells assessed as increase in TET1 mRNA level by qRT-PCR analysis
[9] = test system: SK-BR-3; assay: Antiproliferative activity in human SK-BR-3 cells assessed as increase in SA-beta-gal positive cells at 2 uM for 5 days by SA-beta-gal staining analysis; assay type: toxicity, cell-based; conditions: sk-br-3, 120 h, time 5 day
Procedure, shortened: (§4)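 GSK343 2 µM or DMSO for 5 days, then chromogenic SA-β-gal staining and counting of positive cells. Triplicate; mean ± SD.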

[10] = test system: MCF7; assay: Cytotoxicity against human MCF7 cells assessed as increase in cell death at 10 uM for 2 days by Guava viacount assay; assay type: toxicity, cell-based; conditions: mcf7, 48 h, time 2 day
Procedure, shortened: (§5)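 Cells plated at 2 × 10^4 (24-well) or 1 × 10^5 (12-well), exposed to a range of GSK343 concentrations for 2 days against DMSO solvent control; cell number and viability read by Guava ViaCount flow cytometry, relative to DMSO. Triplicate; mean ± SD.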

[11] = test system: SK-BR-3; assay: Cytotoxicity against human SK-BR-3 cells assessed as increase in cell death at 10 uM for 2 days by Guava viacount assay; assay type: toxicity, cell-based; conditions: sk-br-3, 48 h, time 2 day; procedure, shortened: as §5
[12] = test system: MDA-MB-231; assay: Antitumor activity against human MDA-MB-231 cells xenografted in Crl:NU-Foxn1-nu/nu mouse assessed as reduction in tumor administered at 5 mg/kg, ip in presence of adriamycin treated for 21 days; assay type: functional, organism-based; conditions: time 21.0 day
[13] = test system: MDA-MB-436; assay: Downregulation of E2F1 in human MDA-MB-436 cells at 2 uM for 2 days by immunoblot analysis; assay type: functional, cell-based; conditions: time 2.0 day
[14] = test system: MDA-MB-436; assay: Effect on human MDA-MB-436 cells assessed as apoptotic phenotype by measuring increase in BIM expression level at 2 uM in presence of adriamycin by immunoblot analysis; assay type: functional, cell-based; procedure, shortened: as §1
[15] = test system: BT-474; assay: Effect on human BT-474 cells assessed as increase in TET3 transcription by qRT-PCR analysis; assay type: functional, cell-based; procedure, shortened: as §2
[16] = test system: BT-474; assay: Effect on human BT-474 cells assessed as increase in TET2 transcription by qRT-PCR analysis; assay type: functional, cell-based; procedure, shortened: as §2
[17] = test system: MDA-MB-436; assay: Antitumor activity against human MDA-MB-436 cells xenografted in Crl:NU-Foxn1-nu/nu mouse assessed as reduction in tumor administered at 5 mg/kg, ip in presence of adriamycin treated for 21 days; assay type: functional, organism-based; conditions: time 21.0 day
[18] = test system: BT-474; assay: Upregulation of TP53 gene in human BT-474 cells at 2 uM by qRT-PCR analysis; assay type: functional, cell-based; procedure, shortened: as §3
[19] = test system: MDA-MB-231; assay: Antiproliferative activity in human MDA-MB-231 cells expressing vector assessed as increase in SA-beta-gal positive cells by SA-beta-gal staining analysis (reference value: 6.5+/-4%); assay type: functional
[20] = test system: MDA-MB-231; assay: Effect on […] in human MDA-MB-231 cells assessed as repression in TET1 promoter H3K27me3 by ChiP-qPCR analysis; assay type: functional, cell-based
Procedure, shortened: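 Cells treated with GSK343 or DMSO; chromatin immunoprecipitated with anti-EZH2 or anti-H3K27me3 antibody and quantified by qPCR with primers for the TET1 promoter; input as internal control, IgG as negative control.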

[21] = test system: MDA-MB-231; assay: Effect on human MDA-MB-231 cells assessed as increase in TET1 mRNA level by qRT-PCR analysis
[22] = test system: MDA-MB-231; assay: Induction of apoptosis in human MDA-MB-231 cells assessed as decrease in accumulation of cells at S phase in presence of adriamycin by BrdU/PI-based cell cycle analysis; assay type: functional
Procedure, shortened: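 Cell cycle by BrdU/PI staining and flow cytometry, giving G1, S and G2 fractions. Cells received 0.005 µg/ml adriamycin with or without 2 µM GSK343, or DMSO. Mean ± SD.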

[23] = test system: BT-474; assay: Upregulation of CDKN1A gene in human BT-474 cells at 2 uM by qRT-PCR analysis; assay type: functional, cell-based; procedure, shortened: as §3
[24] = test system: MDA-MB-231; assay: Antiproliferative activity in human MDA-MB-231 cells assessed as increase in SA-beta-gal positive cells at 2 uM for 5 days by SA-beta-gal staining analysis; assay type: functional, cell-based; conditions: time 5.0 day; procedure, shortened: as §4
[25] = test system: MDA-MB-436; assay: Antiproliferative activity against human MDA-MB-436 cells at 0.5 to 2 uM for 2 days by Guava viacount assay; assay type: functional, cell-based; conditions: dose 0.5-2 µM, time 2.0 day; procedure, shortened: as §5
[26] = test system: MDA-MB-231; assay: Effect on human MDA-MB-231 cells assessed as apoptotic phenotype by measuring increase in PUMA expression level at 2 uM in presence of adriamycin by immunoblot analysis; assay type: functional, cell-based; procedure, shortened: as §1
[27] = test system: MCF7; assay: Upregulation of TP53 gene in human MCF7 cells at 2 uM by qRT-PCR analysis; assay type: functional, cell-based; procedure, shortened: as §3
[28] = test system: MCF7; assay: Effect on human MCF7 cells assessed as increase in TET2 transcription by qRT-PCR analysis; assay type: functional, cell-based; procedure, shortened: as §2
[29] = test system: MDA-MB-231; assay: Effect on human MDA-MB-231 cells expressing shTET1 assessed as reduction in cyclinA by immunoblot analysis; assay type: functional, cell-based
[30] = test system: BT-474; assay: Effect on human BT-474 cells assessed as increase in TET1 transcription by qRT-PCR analysis; assay type: functional, cell-based; procedure, shortened: as §2
[31] = test system: MDA-MB-436; assay: Effect on human MDA-MB-436 cells assessed as apoptotic phenotype by measuring increase in BAX expression level at 2 uM in presence of adriamycin by immunoblot analysis; assay type: functional, cell-based; procedure, shortened: as §1

SMILES: CCCc1cc(C)[nH]c(=O)c1CNC(=O)c1cc(-c2ccnc(N3CCN(C)CC3)c2)cc2c1cnn2C(C)C
- Activity [1]: Active
- Activity [2]: 76.8%
- Activity [3]: Active
- Activity [4]: Active
- Activity [5]: Active
- Activity [6]: Active
- Activity [7]: Active
- Activity [8]: Active
- Activity [9]: Non-Toxic
- Activity [10]: Non-Toxic
- Activity [11]: Non-Toxic
- Activity [12]: Active
- Activity [13]: Active
- Activity [14]: Active
- Activity [15]: inactive
- Activity [16]: inactive
- Activity [17]: Active
- Activity [18]: inactive
- Activity [19]: 45.6%
- Activity [20]: Active
- Activity [21]: Active
- Activity [22]: Active
- Activity [23]: inactive
- Activity [24]: Active
- Activity [25]: Active
- Activity [26]: Active
- Activity [27]: inactive
- Activity [28]: inactive
- Activity [29]: inactive
- Activity [30]: inactive
- Activity [31]: Active
